Data reported in ChEMBL document CHEMBL1143168, “Conformational preferences of natural and C3-modified epothilones in aqueous solution” (J Med Chem, 2008).

Columns and labels:
[1] = Induction of pig brain alpha-beta-tubulin polymerization; parameters: species or system Sus scrofa
Summary of the method: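 Porcine brain tubulin at 10 µM. Polymerization followed by turbidity at 340 nm until a stable A340 plateau (equilibrium between soluble and polymerized tubulin). EC50 is the concentration inducing 50% of the maximum achievable polymerization. The maximum is the plateau beyond which higher compound concentration gives no further A340 increase.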

[2] = Antiproliferative activity against human PC3M cells after 72 hrs by methylene blue staining; assay type: functional, cell-based; conditions: PC-3M
Summary of the method: (§1)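 Human cancer cell lines exposed to compound for 72 h. Cells then fixed and total protein quantified by methylene blue staining. IC50 taken as concentration giving 50% growth inhibition.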

[3] = test system: HCT-116; experiment: Antiproliferative activity against human HCT116 cells after 72 hrs by methylene blue staining; assay type: functional, cell-based; conditions: HCT-116, 72 h; summary of the method: as §1
[4] = test system: MCF7; experiment: Antiproliferative activity against human MCF7 cells after 72 hrs by methylene blue staining; assay type: functional, cell-based; conditions: MCF7, 72 h; summary of the method: as §1

Structure (SMILES) | EC50 [1] [nM] | IC50 [2] [nM] | IC50 [3] [nM] | IC50 [4] [nM]
C/C(=C\c1csc(C)n1)[C@@H]1C[C@@H]2O[C@@H]2CCC[C@H](C)[C@H](O)[C@@H](C)C(=O)C(C)(C)[C@@H](O)CC(=O)O1 [EPOTHILONE A] | 4600 | 6.4 | 2.8 | 2.9
C/C(=C\c1csc(C)n1)[C@@H]1C[C@@H]2O[C@@H]2CCC[C@H](C)[C@H](O)[C@@H](C)C(=O)C(C)(C)CCC(=O)O1 [3-DEOXY-EPO A] | 5600 | 79 | 84.4 | 58.4
C/C(=C\c1csc(C)n1)[C@@H]1C[C@@H]2O[C@@H]2CCC[C@H](C)[C@H](O)[C@@H](C)C(=O)C(C)(C)/C=C/C(=O)O1 [3-DEOXY-2,3-DIDEHYDRO-EPO A] | 4800 | 24.8 | 16.2 | 8.7
